In ChEMBL document CHEMBL4219091, “Pharmacophore requirements for HIV-1 reverse transcriptase inhibitors that selectively "Freeze" the pre-translocated complex during the polymerization catalytic cycle” (Bioorg Med Chem, 2018):
Activity calls are given as the source filed them. The rule behind the calls is not given here.

Columns and labels:
[1] = molecular target: Human immunodeficiency virus type 1 reverse transcriptase (Human immunodeficiency virus 1) (UniProt Q72547); assay: Inhibition of HIV1 reverse transcriptase p66/p51 assessed as freezing of template-primer-enzyme complex at […] stage at 10 uM using 5'-radiolabeled PBS36c DNA/5'-TTCTGACTAAAAGGGTCTGAGGGAT-3 as template/primer preincubated for 10 mins followed by Fe2+ addition by site-specific foot printing assay
How it was run: (§1)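 Fe2+ chemical footprinting: 50 nM 5'-radiolabeled PBS36c DNA template annealed to 150 nM primer, incubated with 750 nM HIV-1 RT in 120 mM sodium cacodylate (pH 7), 20 mM NaCl, 6 mM MgCl2. Compound added at fixed or increasing concentrations, 10 min preincubation at 37 °C. Screening at fixed concentration, 10 µM or 100 µM depending on compound.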

[2] = molecular target: T1, Human immunodeficiency virus type 1 reverse transcriptase (Human immunodeficiency virus 1, UniProt Q72547); assay: Inhibition of HIV1 reverse transcriptase p66/p51 polymerase using PPT57 DNA/Cy5-labeled PPT24 as template/primer preincubated for 10 mins followed by dNTP addition measured after 5 mins by bromophenol blue staining based phosphor imaging analysis
How it was run: (§2)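 Gel-based DNA synthesis: PPT57 DNA template (3-fold molar excess) heat-annealed to 50 nM 5'-Cy5-labeled PPT24 primer; 200 nM RT in 50 mM Tris-HCl pH 7.8, 50 mM NaCl, 6 mM MgCl2. Started with 0.5 mM each dNTP, 5 min, 12% denaturing gel.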

[3] = system: Human immunodeficiency virus 1; assay: Ratio of IC50 for HIV1 reverse transcriptase p66/p51 polymerase M184V mutant to IC50 for HIV1 reverse transcriptase p66/p51 polymerase wild type
[4] = molecular target: Human immunodeficiency virus type 1 reverse transcriptase (Human immunodeficiency virus 1, UniProt Q72547, E89K); assay: Inhibition of HIV1 reverse transcriptase p66/p51 polymerase E89K mutant using PPT57 DNA/Cy5-labeled PPT24 as template/primer preincubated for 10 mins followed by dNTP addition measured after 5 mins by bromophenol blue staining based phosphor imaging analysis
How it was run: (§3)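 Template/primer: Cy5-labelled PPT24 primer (50 nM) heat-annealed to a 3-fold molar excess of PPT57 DNA template. Incubated with 200 nM RT in 50 mM Tris-HCl pH 7.8, 50 mM NaCl, 6 mM MgCl2. Inhibitor titrated up to […], with at most 5% final DMSO. Pre-incubated 10 min at 37 °C. Started with 0.5 mM each dNTP, run 5 min, stopped with formamide dye. Products resolved on 12% denaturing PAGE and imaged. Normalized data fitted to a variable-slope log[inhibitor]–response curve to give IC50.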

[5] = system: Human immunodeficiency virus 1; assay: Ratio of IC50 for HIV1 reverse transcriptase p66/p51 polymerase K65R mutant to IC50 for HIV1 reverse transcriptase p66/p51 polymerase wild type
[6] = molecular target: Human immunodeficiency virus type 1 reverse transcriptase (Human immunodeficiency virus 1, UniProt Q72547, M184V); assay: Inhibition of HIV1 reverse transcriptase p66/p51 polymerase M184V mutant using PPT57 DNA/Cy5-labeled PPT24 as template/primer preincubated for 10 mins followed by dNTP addition measured after 5 mins by bromophenol blue staining based phosphor imaging analysis; how it was run: as §3
[7] = molecular target: T1, Human immunodeficiency virus type 1 reverse transcriptase; assay: Inhibition of HIV1 reverse transcriptase p66/p51 RNase H preincubated for 10 mins followed by PBS-22dpol/radiolabeled PBS-14r8d addition measured after 5 mins
How it was run: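 Inhibitors titrated up to 250 µM (≤5% final DMSO), 10 min preincubation at 37 °C before reaction start.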

[8] = molecular target: Human immunodeficiency virus type 1 reverse transcriptase (Human immunodeficiency virus 1, UniProt Q72547, K65R); assay: Inhibition of HIV1 reverse transcriptase p66/p51 polymerase K65R mutant using PPT57 DNA/Cy5-labeled PPT24 as template/primer preincubated for 10 mins followed by dNTP addition measured after 5 mins by bromophenol blue staining based phosphor imaging analysis; how it was run: as §3
[9] = molecular target: Human immunodeficiency virus type 1 reverse transcriptase (Human immunodeficiency virus 1) (UniProt Q72547); assay: Ratio of IC50 for HIV1 reverse transcriptase p66/p51 RNase H to IC50 for HIV1 reverse transcriptase p66/p51 polymerase
[10] = molecular target: Human immunodeficiency virus type 1 reverse transcriptase (Human immunodeficiency virus 1) (UniProt Q72547); assay: (§4) Inhibition of HIV1 reverse transcriptase p66/p51 assessed as freezing of template-primer-enzyme complex at pretranslocated stage using 5'-radiolabeled PBS36c DNA/5'-TTCTGACTAAAAGGGTCTGAGGGAT-3 as template/primer preincubated for 10 mins followed by Fe2+ addition by site-specific foot printing assay; how it was run: as §1
[11] = system: Human immunodeficiency virus 1; assay: Ratio of IC50 for HIV1 reverse transcriptase p66/p51 polymerase E89K mutant to IC50 for HIV1 reverse transcriptase p66/p51 polymerase wild type
[12] = molecular target: Human immunodeficiency virus type 1 reverse transcriptase (Human immunodeficiency virus 1) (UniProt Q72547); assay: as §4, with “stage at 100 uM” for “stage”; how it was run: as §1
[13] = molecular target: T1, Human immunodeficiency virus type 1 reverse transcriptase; assay: Inhibition of HIV1 reverse transcriptase p66/p51
How it was run: as §2, with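 “MgCl2. Inhibitor titrated up to 250 µM (≤5% final DMSO), 10 min preincubation at 37 °C.” for “MgCl2.”, “gel. IC50 from variable-slope curve fit, ≥3 independent determinations.” for “gel.”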

IC50 [2] | SMILES | other results
41 µM | Nc1ncnc2c1ncn2CCc1nc(O)c(O)c(C(=O)O)n1 | 
49 µM | Cc1cccc(-c2nc(O)c(O)c(C(=O)O)n2)c1 | 
62 µM | COc1ccc(-c2cc3c(NCc4nc(O)c(O)c(C(=O)O)n4)ncnc3nc2SC)cc1 | IC50 [7]: 2 µM
4.5 µM | O=C(O)c1nc(-c2ccc(Cl)cc2)[nH]c(=O)c1O | 
65 µM | O=C(O)c1nc(CNc2ncnc3ncccc23)nc(O)c1O | 
> 100 µM | COC(=O)c1nc(-c2ccc(C)c(Br)c2)nc(O)c1O | 
> 100 µM | CNC(=O)c1nc(-c2ccc(C)c(Br)c2)nc(O)c1O | 
22 µM | CC(C)c1ccc(-c2nc(O)c(O)c(C(=O)O)n2)cc1 | 
1.6 µM | Cc1ccc(-c2nc(O)c(O)c(C(=O)O)n2)cc1Cl | IC50 [7]: 25 µM; Ratio IC50 [9]: > 10; inhibition [10]: Dose-dependent effect
25 µM | COc1ccc(-c2cnc3ncnc(NCc4nc(O)c(O)c(C(=O)O)n4)c3c2)cc1 | IC50 [7]: 1.5 µM; Active/not active call for freezing the pre-translocated complex [12]: inactive
20 µM | O=C(O)c1nc(-c2cc(C(F)(F)F)cc(C(F)(F)F)c2)nc(O)c1O | Active/not active call for freezing the pre-translocated complex [12]: inactive
> 100 µM | O=C(O)c1nc(-c2cccc(-c3ccc(F)c(F)c3)c2)nc(O)c1O | 
> 100 µM | Nc1ncnc2c1ncn2Cc1nc(O)c(O)c(C(=O)O)n1 | 

More lines, now with the values behind:

SMILES | IC50 [2] | other results
Cn1c2ccccc2c2c1cc(C#N)c(=O)n2-c1ccc([N+](=O)[O-])cc1 |  | inhibition [1]: Active
Cc1ccc(-c2nc(O)c(O)c(C(=O)O)n2)cc1Br | 1.4 to 1.74 µM | Ratio IC50 [3]: < 2; IC50 [4]: 4.63 µM; Ratio IC50 [5]: < 2; IC50 [6]: 2.79 µM; IC50 [7]: 23 µM; IC50 [8]: 1.13 µM; Ratio IC50 [9]: > 10; inhibition [10]: Dose-dependent effect; Ratio IC50 [11]: 2.7
O=P(O)(O)C(Nc1cccc(Br)c1)P(=O)(O)O |  | Active/not active call for freezing the pre-translocated complex [12]: Active
Cc1noc(C)c1-c1ccc(-c2nc(O)c(O)c(C(=O)O)n2)cc1 | > 100 µM | 
O=C(O)c1nc(Cc2ccc(Cl)cc2)nc(O)c1O | 97 µM | 
O=C(Nc1ccc(-c2cccc(NC(P(=O)(O)O)P(=O)(O)O)c2)cc1)C1CC1 |  | IC50 [13]: > 50 µM; IC50 [7]: 0.8 µM; Active/not active call for freezing the pre-translocated complex [12]: inactive
CSc1nc2ncnc(NCc3nc(O)c(O)c(C(=O)O)n3)c2cc1Br | > 100 µM | 
O=C(O)c1nc(-c2cccs2)nc(O)c1O | 46 µM | 
O=C(O)c1nc(CNc2ncnc3ncc(Br)cc23)nc(O)c1O | 49 µM | Active/not active call for freezing the pre-translocated complex [12]: inactive
O=C(O)c1nc(-c2ccc(Br)cc2)nc(O)c1O | 2.8 µM | 
O=C(O)c1nc(-c2cccc(Br)c2)nc(O)c1O | 14 µM | Active/not active call for freezing the pre-translocated complex [12]: Active
Cc1ccc(-c2nc(O)c(O)c(C(=O)O)n2)cc1 | 6.3 µM | 
O=C(O)c1nc(-c2cccc(Cl)c2)nc(O)c1O | 18 µM | 
O=C(O)c1nc(-c2ccccc2)nc(O)c1O | > 100 µM | 
